ChEMBL document CHEMBL4602735, “Discovery of (1H-Pyrazolo[3,4-c]pyridin-5-yl)sulfonamide Analogues as Hepatitis B Virus Capsid Assembly Modulators by Conformation Constraint” (J Med Chem, 2020)
pEC50: −log10 of the molar value. Values after ≈ are worked out from the molar mass of the structure shown.

Key:
[1] = Cytotoxicity in human HepAD38 cells assessed as induction of cell killing; type: cell-based
[2] = Selectivity index, ratio of CC50 for cytotoxicity in human HepAD38 cells assessed as induction of cell killing to EC50 for antiviral activity against HBV infected in human HepAD38 cells assessed as reduction in viral DNA levels incubated for 6 days by PCR analysis; type: toxicity, cell-based; conditions: read-out: Ratio CC50/EC50
[3] = system: Hepatitis B virus; assay: Antiviral activity against HBV infected in human HepAD38 cells assessed as reduction in viral DNA levels incubated for 6 days by PCR analysis; type: functional, organism-based; conditions: HePAD38, 144 h
[4] = system: Hepatitis B virus; assay: Antiviral activity against HBV infected in human HepG2.A64 cells containing reverse transcriptase L180M/T184L/M204V mutant assessed as reduction in viral replication incubated for 6 days by PCR analysis; type: functional, organism-based; conditions: HepG2.A64, 144 h
Summary of the method: (§1)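 Wild-type HBV replication measured in HepAD38 and HepG2.2.15 cells, lamivudine/entecavir-resistant HBV in HepG2.A64 cells (rtL180M+rtT184L+rtM204V) and multidrug-resistant HBV in HepG2.1403F cells (rtL180M+rtM204V+rtS202G+rtN236T). Read-out is reduction of HBV DNA. EC50 is reported as mean ± SD.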

[5] = system: Hepatitis B virus; assay: Antiviral activity against multidrug-resistant HBV infected in human HepG2.1403F cells assessed as reduction in viral replication incubated for 6 days by PCR analysis; type: functional, organism-based; conditions: 144 h; summary of the method: as §1
[6] = Cytotoxicity in human HepG2 cells assessed as induction of cell killing; type: cell-based
[7] = Solubility in water at 1 mg at 25 degC by HPLC analysis; type: physicochemical
Summary of the method: (§2)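 Solubility determined in water or 0.067 M phosphate buffer at pH 5.8, 6.8 and 7.4. Values are reported in mg/mL; ND means below the detection limit.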

[8] = Solubility in pH 6.8 phosphate buffer at 1 mg at 25 degC by HPLC analysis; type: physicochemical; conditions: BLD = below limit of detection; summary of the method: as §2

SMILES | pEC50 [3] | CC50 [1] | selectivity ratio at 144 h [2] | further results
O=S(=O)(c1ccc2c(c1)c(Nc1ccc(F)c(F)c1)nn2C1CC1)N1CCOCC1 | 6.66 | > 100 µM | > 454 | 
O=S(=O)(c1cc2c(Nc3ccc(F)c(F)c3)nn(C3CC3)c2cn1)N1CCC(O)CC1 | 6.60 | > 100 µM | > 400 | 
O=C(O)C1CCN(S(=O)(=O)c2ccc3c(c2)c(Nc2ccc(F)cc2)nn3C2CC2)C1 (stereo not given) | < 5.00 | > 100 µM |  | 
O=S(=O)(c1ccc2c(c1)c(Nc1ccc(F)cc1)nn2C1CC1)N1CCCC(O)C1 (stereo not given) | 6.60 | 19.1 µM | 76.2 | 
O=S(=O)(c1ccc2c(c1)c(Nc1ccc(Cl)cc1)nn2C1CC1)N1CCC(O)CC1 | 5.50 | 6.9 µM | 2.2 | 
O=S(=O)(c1cc2c(Nc3ccc(F)c(F)c3)nn(C3CC3)c2cn1)N1CCOCC1 | 6.66 | > 100 µM | > 454 | 
O=S(=O)(c1ccc2c(c1)c(NC1CCCCC1)nn2C1CC1)N1CCC(O)CC1 | < 5.00 | 100 µM | < 10 | 
O=S(=O)(c1cc2c(Nc3ccc(F)c(C(F)F)c3)nn(C3CC3)c2cn1)N1CCOCC1 | 6.64 | > 100 µM | > 435 | 
C[C@H](Cn1cnc2c(N)ncnc21)OCP(=O)(O)O [TENOFOVIR ANHYDROUS] | 8.00 |  |  | pEC50 [4]: 6.08; pEC50 [5]: 5.60; CC50 [6]: 15 µM
O=S(=O)(c1cc2c(Nc3cc(F)c(F)c(F)c3)nn(C3CC3)c2cc1F)N1CCC(O)CC1 | 6.89 | > 100 µM | > 769 | 
O=S(=O)(c1ccc2c(c1)c(Nc1ccc(F)cc1Cl)nn2C1CC1)N1CCC(O)CC1 | 5.40 | > 100 µM | > 25 | 
O=S(=O)(c1ccc2c(c1)c(Nc1ccc(F)c(C(F)(F)F)c1)nn2C1CC1)N1CCOCC1 | 6.54 | 8.42 µM | 29 | 
CC(=O)O.Cc1cc(Nc2nn(C3CC3)c3cnc(S(=O)(=O)N4CCC(OC(=O)CN(C)C)CC4)cc23)ccc1F |  |  |  | solubility [7]: 1110 µg/mL; solubility [8]: Bld
O=S(=O)(c1ccc2c(c1)c(NC1CCCC1)nn2C1CC1)N1CCC(O)CC1 | < 5.00 | > 100 µM |  | 
O=S(=O)(c1cnc2c(c1)c(Nc1cc(F)c(F)c(F)c1)nn2C1CC1)N1CCC(O)CC1 | < 4.70 |  |  | 
O=S(=O)(c1ccc2c(c1)c(Nc1ccc(F)c(C(F)F)c1)nn2C1CC1)N1CCOCC1 | 6.92 | 50 µM | 417 | 
O=S(=O)(c1ccc2c(c1)c(Nc1ccc(F)cc1)nn2C1CC1)N1CCC2(CC1)OCCO2 | 6.60 | > 100 µM | > 400 | 
Cc1cc(Nc2nn(C3CC3)c3ccc(S(=O)(=O)N4CCC(O)CC4)cc23)ccc1F | 7.49 | 11 µM | 343 | 
O=S(=O)(c1ccc2c(c1)c(Nc1ccc(F)c(C(F)F)c1)nn2C1CC1)N1CCC(O)CC1 | 6.54 | 13.6 µM | 47 | 

SMILES | pEC50 [3] | CC50 [1] | selectivity ratio at 144 h [2] | further results
O=C1CCN(S(=O)(=O)c2ccc3c(c2)c(Nc2ccc(F)cc2)nn3C2CC2)CC1 | 6.48 | 14.2 µM | 43 | 
O=S(=O)(c1ccc2c(c1)c(Nc1ccc(F)c(F)c1)nn2C1CC1)N1CCC(O)CC1 | 6.92 | 75 µM | 625 | 
O=S(=O)(c1ccc2c(c(Nc3cc(F)c(F)c(F)c3)nn2C2CC2)c1F)N1CCC(O)CC1 | < 4.70 | > 100 µM |  | 
C=C1[C@H](CO)[C@@H](O)C[C@@H]1n1cnc2c(=O)[nH]c(N)nc21 | 7.96 |  |  | pEC50 [4]: < 5.00; pEC50 [5]: < 5.00; CC50 [6]: 42.1 µM
Cc1cc(Nc2nn(C3CC3)c3cnc(S(=O)(=O)N4CCC(OC(=O)CN(C)C)CC4)cc23)ccc1F |  |  |  | solubility [7]: 710 µg/mL (≈ 1340 µM)
O=S(=O)(c1ccc2c(c1)c(NCc1ccccc1)nn2C1CC1)N1CCC(O)CC1 | < 5.00 |  |  | 
Cc1cc(Nc2nn(C3CC3)c3ccc(S(=O)(=O)N4CCC(O)CC4)cc23)ccn1 | < 4.70 | 46.6 µM | < 23 | 
O=S(=O)(c1ccc2c(c1)c(Nc1ccc(F)cn1)nn2C1CC1)N1CCC(O)CC1 | < 5.00 |  |  | 
Cc1cc(F)ccc1Nc1nn(C2CC2)c2ccc(S(=O)(=O)N3CCC(O)CC3)cc12 | 5.94 | > 100 µM | > 87 | 
Cc1cc(Nc2nn(C(F)F)c3ccc(S(=O)(=O)N4CCOCC4)cc23)ccc1F | < 5.00 | > 100 µM |  | 
O=S(=O)(c1ccc2c(c1)c(Nc1ccc(F)c(C3CC3)c1)nn2C1CC1)N1CCC(O)CC1 | 6.17 | 5.86 µM | 8.6 | 
O=S(=O)(c1cc2c(Nc3cc(F)c(F)c(F)c3)nn(C3CC3)c2cn1)N1CCC(O)CC1 | 6.62 | > 100 µM | > 417 | 
CCn1nc(Nc2ccc(F)cc2)c2cc(S(=O)(=O)N3CCC(O)CC3)ccc21 | 5.90 | > 100 µM | > 79 | 
Cc1cc(Nc2nn(CCF)c3ccc(S(=O)(=O)N4CCOCC4)cc23)ccc1F | 6.39 | > 100 µM | > 244 | 
O=S(=O)(c1ccc2c(c1)c(NCc1ccc(F)cc1)nn2C1CC1)N1CCC(O)CC1 | < 5.00 |  |  | 
O=S(=O)(c1ccc2c(c1)c(Oc1ccc(F)c(Cl)c1)nn2C1CC1)N1CCC(O)CC1 | < 5.00 | 75 µM | < 7.5 | 
O=S(=O)(c1ccc2c(c1)c(Nc1ccc(F)c(Cl)c1)nn2C1CC1)N1CCC(O)CC1 | 6.72 | 18.3 µM | 96 | 
Cc1cc(Nc2nn(CC(F)F)c3ccc(S(=O)(=O)N4CCOCC4)cc23)ccc1F | 6.64 | > 100 µM | > 435 | 

The next lines start with results.

pEC50 [3] | SMILES | CC50 [1] | selectivity ratio at 144 h [2] | further results
6.62 | Cc1cc(Nc2nn(CC(F)(F)F)c3ccc(S(=O)(=O)N4CCOCC4)cc23)ccc1F | > 100 µM | > 417 | 
6.47 | O=S(=O)(c1cc2c(Nc3ccc(F)c(C(F)(F)F)c3)nn(C3CC3)c2cn1)N1CCOCC1 | > 100 µM | > 294 | 
5.89 | O=S(=O)(c1ccc2[nH]nc(Nc3ccc(F)c(Cl)c3)c2c1)N1CCC(O)CC1 | 24 µM | 18.8 | 
6.13 | O=S(=O)(c1ccc2c(c1)c(Nc1ccccc1)nn2C1CC1)N1CCC(O)CC1 | 32.2 µM | 44 | 
5.10 | O=S(=O)(c1ccc2c(c1)c(Nc1ccc(F)cc1)nn2C1CCC1)N1CCC(O)CC1 | 10.8 µM | 1.3 | 
< 5.30 | O=S(=O)(c1ccc2c(n1)c(Nc1cc(F)c(F)c(F)c1)nn2C1CC1)N1CCC(O)CC1 |  |  | 
6.37 | O=S(=O)(c1ccc2c(c1)c(Nc1ccc(F)cc1)nn2C1CC1)N1CCOCC1 | > 100 µM | > 232 | 
5.68 | O=S(=O)(c1ccc2c(c1)c(Nc1ccc(F)cc1)nn2C1CC1)N1CCC(O)C1 (stereo not given) | 60 µM | 28 | 
< 5.00 | Cc1cc(Nc2nn(C3CC3)c3ccc(S(=O)(=O)N4CCC(O)CC4)cc23)ncc1F |  |  | 
5.86 | Cn1nc(Nc2ccc(F)c(Cl)c2)c2cc(S(=O)(=O)N3CCC(O)CC3)ccc21 | > 100 µM | > 72 | 
< 5.00 | O=S(=O)(c1ccc2c(c1)c(Nc1ccc(F)cc1)nn2C1COC1)N1CCC(O)CC1 |  |  | 
6.54 | Cc1cc(Nc2n[nH]c3ccc(S(=O)(=O)N4CCOCC4)cc23)ccc1F | 50 µM | 172 | 
5.70 | O=S(=O)(c1cc(F)c2c(c1)c(Nc1cc(F)c(F)c(F)c1)nn2C1CC1)N1CCC(O)CC1 | > 100 µM | > 50 | 
6.66 | O=S(=O)(c1ccc2c(c1)c(Nc1ccc(F)cc1)nn2C1CC1)N1CCC(O)CC1 | > 100 µM | > 455 | 
5.96 | O=S(=O)(c1ccc2c(c1)c(Nc1ccc(F)cc1)nn2C1CC1)N1CCC(CO)CC1 | 24.8 µM | 23 | 
6.68 | Cc1cc(Nc2nn(C3CC3)c3cc(F)c(S(=O)(=O)N4CCOCC4)cc23)ccc1F | > 100 µM |  | 
5.22 | O=S(=O)(c1ccc2c(c1)c(Nc1ccc(F)c(C(F)(F)F)c1)nn2C1CC1)N1CCC(O)CC1 | 7.52 µM | 1.3 | 
< 5.00 | CC(C)n1nc(Nc2ccc(F)cc2)c2cc(S(=O)(=O)N3CCC(O)CC3)ccc21 |  |  | 
5.30 to 6.66 | Cc1ccc(Nc2nn(C3CC3)c3ccc(S(=O)(=O)N4CCC(O)CC4)cc23)cc1 |  |  | 
7.35 | Cc1cc(Nc2nn(C3CC3)c3ccc(S(=O)(=O)N4C[C@@H]5C[C@H]4CO5)cc23)ccc1F | 19 µM | 422 | 
< 5.00 | CN(c1ccc(F)c(Cl)c1)c1nn(C2CC2)c2ccc(S(=O)(=O)N3CCC(O)CC3)cc12 | > 100 µM |  | 
< 5.00 | N#Cc1cc(Nc2nn(C3CC3)c3ccc(S(=O)(=O)N4CCC(O)CC4)cc23)ccc1F |  |  | 
